Calls of active or inactive are those of the source. The calls are words filed in the database; no cut-off is given here.
Columns and labels:
Talaromyces funiculosus [1] = test: Antifungal activity against Penicillium funiculosum at 0.5% (w/v) concentration by disc diffusion method; format: functional
Summary of the method: (§1)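 Potato dextrose agar plates were seeded with a spore suspension (10⁶ spores/mL). Compounds in acetone at a final 0.5%, 1% or 2% w/v were loaded onto 5 mm filter-paper discs. Plates were incubated at 28 ± 2 °C for four days. Zone diameter was measured after subtracting the acetone-only plate zone, with carbendazim as standard.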

Aspergillus flavus [2] = test: Antifungal activity against Aspergillus flavus at 1% (w/v) concentration by disc diffusion method; format: functional; summary of the method: as §1
Talaromyces funiculosus [3] = test: Antifungal activity against Penicillium funiculosum at 1% (w/v) concentration by disc diffusion method; format: functional; summary of the method: as §1
Aspergillus flavus [4] = test: Antifungal activity against Aspergillus flavus at 0.5% (w/v) concentration by disc diffusion method; format: functional; summary of the method: as §1
Fusarium oxysporum [5] = test: Antifungal activity against Fusarium oxysporum at 2% (w/v) concentration by disc diffusion method; format: functional; summary of the method: as §1
Talaromyces funiculosus [6] = test: Antifungal activity against Penicillium funiculosum at 2% (w/v) concentration by disc diffusion method; format: functional; summary of the method: as §1
Fusarium oxysporum [7] = test: Antifungal activity against Fusarium oxysporum at 1% (w/v) concentration by disc diffusion method; format: functional; summary of the method: as §1
Fusarium oxysporum [8] = test: Antifungal activity against Fusarium oxysporum at 0.5% (w/v) concentration by disc diffusion method; format: functional; summary of the method: as §1
Alternaria macrospora [9] = test: Antifungal activity against Alternaria macrospora at 2% (w/v) concentration by disc diffusion method; format: functional; summary of the method: as §1
Alternaria macrospora [10] = test: Antifungal activity against Alternaria macrospora at 0.5% (w/v) concentration by disc diffusion method; format: functional; summary of the method: as §1
Alternaria macrospora [11] = test: Antifungal activity against Alternaria macrospora at 1% (w/v) concentration by disc diffusion method; format: functional; summary of the method: as §1
Aspergillus flavus [12] = test: Antifungal activity against Aspergillus flavus at 2% (w/v) concentration by disc diffusion method; format: functional; summary of the method: as §1
Salmonella typhi [13] = test: Antibacterial activity against Salmonella typhi at 0.25% (w/v) concentration after 24 hrs by disc diffusion method; format: functional, Salmonella enterica subsp. enterica serovar Typhi
Summary of the method: (§2)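 Disc diffusion on nutrient agar (pH 7.5 ± 0.2) swabbed with bacteria. Compounds were dissolved in chloroform at a final 0.125%, 0.25% or 0.5% w/v and loaded onto 5 mm filter-paper discs. Plates were incubated at 35 ± 2 °C for 24 h. The inhibition-zone diameter (mm) was reported after subtracting the zone of the solvent-only plate.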

Escherichia coli [14] = test: Antibacterial activity against Escherichia coli at 0.5% (w/v) concentration by after 24 hrs by disc diffusion method; format: functional
Summary of the method: (§3)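 Disc diffusion on nutrient agar (pH 7.5 ± 0.2) swabbed with bacterial culture; compounds dissolved in chloroform at 0.125%, 0.25% or 0.5% w/v, soaked onto 5 mm filter paper discs placed on seeded plates. Incubated 35 ± 2 °C, 24 h; inhibition zone diameter (mm) measured, minus zone from solvent-only plate.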

Aeromonas hydrophila [15] = test: Antibacterial activity against Aeromonas hydrophila at 0.5% (w/v) concentration after 24 hrs by disc diffusion method; format: functional; summary of the method: as §3
Salmonella typhi [16] = test: Antibacterial activity against Salmonella typhi at 0.125% (w/v) concentration after 24 hrs by disc diffusion method; format: functional, Salmonella enterica subsp. enterica serovar Typhi; summary of the method: as §2
Salmonella typhi [17] = test: Antibacterial activity against Salmonella typhi at 0.5% (w/v) concentration after 24 hrs by disc diffusion method; format: functional, Salmonella enterica subsp. enterica serovar Typhi; summary of the method: as §2
Aeromonas hydrophila [18] = test: Antibacterial activity against Aeromonas hydrophila at 0.25% (w/v) concentration after 24 hrs by disc diffusion method; format: functional; summary of the method: as §3
Escherichia coli [19] = test: Antibacterial activity against Escherichia coli at 0.125% (w/v) concentration after 24 hrs by disc diffusion method; format: functional; summary of the method: as §3
Aeromonas hydrophila [20] = test: Antibacterial activity against Aeromonas hydrophila at 0.125% (w/v) concentration after 24 hrs by disc diffusion method; format: functional; summary of the method: as §3
Escherichia coli [21] = test: Antibacterial activity against Escherichia coli at 0.25% (w/v) concentration after 24 hrs by disc diffusion method; format: functional; summary of the method: as §3
[22] = Induction of chromosomal aberration in human peripheral blood leukocytes assessed as number of chromatid gaps at 20 ug/mL after 24 hrs; format: functional, Leukocyte
Summary of the method: (§4)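 Leukocytes from venous blood of three healthy non-smoking male donors, cultured at 37 °C for 72 h in McCoy's 5a with AB serum and PHA. Compound in 1% acetone was added at 0, 24 or 48 h after culture initiation (72, 48 or 24 h exposure), with water and acetone controls and triplicate cultures. Colchicine was added before harvest, then KCl hypotonic, fixation and Giemsa staining. Gaps and breaks were counted in 350 metaphases per treatment.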

[23] = Induction of chromosomal aberration in human peripheral blood leukocytes assessed as number of chromatid breaks at 20 ug/mL after 24 hrs; format: functional, Leukocyte; summary of the method: as §4

| Structure (SMILES) | inhibition zone (IZ) (Talaromyces funiculosus [1]) [mm] | inhibition zone (IZ) (Aspergillus flavus [2]) [mm] | inhibition zone (IZ) (Talaromyces funiculosus [3]) [mm] | inhibition zone (IZ) (Aspergillus flavus [4]) [mm] | inhibition zone (IZ) (Fusarium oxysporum [5]) [mm] | inhibition zone (IZ) (Talaromyces funiculosus [6]) [mm] | inhibition zone (IZ) (Fusarium oxysporum [7]) [mm] | inhibition zone (IZ) (Fusarium oxysporum [8]) [mm] | inhibition zone (IZ) (Alternaria macrospora [9]) [mm] | inhibition zone (IZ) (Alternaria macrospora [10]) [mm] | inhibition zone (IZ) (Alternaria macrospora [11]) [mm] | inhibition zone (IZ) (Aspergillus flavus [12]) [mm] | inhibition zone (IZ) (Salmonella typhi [13]) [mm] | inhibition zone (IZ) (Escherichia coli [14]) [mm] | inhibition zone (IZ) (Aeromonas hydrophila [15]) [mm] | inhibition zone (IZ) (Salmonella typhi [16]) [mm] | inhibition zone (IZ) (Salmonella typhi [17]) [mm] | inhibition zone (IZ) (Aeromonas hydrophila [18]) [mm] | inhibition zone (IZ) (Aeromonas hydrophila [20]) [mm] | inhibition zone (IZ) (Escherichia coli [21]) [mm] | other results |
| --- | --- | --- | --- | --- | --- | --- | --- | --- | --- | --- | --- | --- | --- | --- | --- | --- | --- | --- | --- | --- | --- |
| COC(=O)Nc1nc2ccccc2[nH]1 [CARBENDAZIM] | 9 | 14 | 16 | 6 | 18 | 21 | 11 | 6 | 18 | 7 | 13 | 21 |  |  |  |  |  |  |  |  |  |
| Cc1ccc(C)c2c(Cl)c(C=O)c(/C=C/O)nc12 | 3 | 7 | 7 | 4 | 12 | 11 | 7 | 3 | 13 | 3 | 8 | 12 | 8 | 9 | 10 | 5 | 13 | 6 | 4 | 5 | inhibition zone (IZ) (Escherichia coli [19]): 3 mm |
| Cc1ccc2c(Cl)c3c(nc2c1)C=CNN=C3 | 3 | 7 | 6 | 4 | 11 | 11 | 7 | 3 | 12 | 4 | 10 | 11 | 9 | 5 | 12 | 4 | 13 | 9 | 5 | 1 | Activity [22]: 1.1%; Activity (Escherichia coli [19]): inactive; Activity [23]: 0.6% |
| O=Cc1c(/C=C/O)nc2ccccc2c1Cl |  | 3 | 1 | 2 | 4 | 5 |  |  | 4 |  | 1 | 8 | 5 |  | 9 | 3 | 9 | 6 | 4 |  | Activity (Talaromyces funiculosus [1]): inactive; Activity (Escherichia coli [14]): inactive; Activity (Fusarium oxysporum [7]): inactive; Activity (Escherichia coli [19]): inactive; Activity (Fusarium oxysporum [8]): inactive; Activity (Escherichia coli [21]): inactive; Activity (Alternaria macrospora [10]): inactive |
| Clc1c2c(nc3ccccc13)C=CNN=C2 | 1 | 5 | 4 | 3 | 7 | 9 | 3 |  | 7 | 1 | 3 | 9 | 6 | 4 | 12 | 4 | 10 | 8 | 5 | 2 | Activity (Escherichia coli [19]): inactive; Activity (Fusarium oxysporum [8]): inactive |
| Cc1cccc2c(Cl)c(C=O)c(/C=C/O)nc12 |  | 2 | 2 | 1 | 7 | 6 | 3 |  | 9 | 2 | 5 | 5 | 7 |  | 11 | 4 | 11 | 8 | 4 |  | Activity (Talaromyces funiculosus [1]): inactive; Activity (Escherichia coli [14]): inactive; Activity (Escherichia coli [19]): inactive; Activity (Fusarium oxysporum [8]): inactive; Activity (Escherichia coli [21]): inactive |
| Clc1ccc2nc3c(c(Cl)c2c1)C=NNC=C3 | 6 | 8 | 9 | 5 | 13 | 14 | 8 | 4 | 15 | 5 | 9 | 13 | 12 | 11 | 16 | 6 | 19 | 11 | 6 | 7 | inhibition zone (IZ) (Escherichia coli [19]): 3 mm |
| O=Cc1c(/C=C/O)nc2ccc(Cl)cc2c1Cl | 2 | 6 | 5 | 3 | 11 | 10 | 5 | 2 | 11 | 3 | 7 | 10 | 11 | 8 | 14 | 6 | 17 | 9 | 5 | 5 | inhibition zone (IZ) (Escherichia coli [19]): 1 mm |
| Cc1ccc2c(Cl)c(C=O)c(/C=C/O)nc2c1 | 1 | 5 | 3 | 3 | 9 | 8 | 4 | 1 | 7 | 2 | 4 | 9 | 8 | 2 | 10 | 4 | 13 | 7 | 3 |  | Activity (Escherichia coli [19]): inactive; Activity (Escherichia coli [21]): inactive |
| CN[C@@H]1[C@H](O[C@H]2[C@H](O[C@H]3[C@H](O)[C@@H](O)[C@H](N=C(N)N)[C@@H](O)[C@@H]3N=C(N)N)O[C@@H](C)[C@]2(O)C=O)O[C@@H](CO)[C@H](O)[C@H]1O (stereo in doubt) [STREPTOMYCIN] |  |  |  |  |  |  |  |  |  |  |  |  | 10 | 15 | 19 | 8 | 18 | 12 | 8 | 9 | inhibition zone (IZ) (Escherichia coli [19]): 6 mm |

Source: ChEMBL document CHEMBL1147863, “Synthesis, antimicrobial activities and cytogenetic studies of newer diazepino quinoline derivatives via Vilsmeier-Haack reaction” (2007)
